Shown are actives, neighbours in structure and some others; about 3.5% of the full set was active somewhere.
FXIIa inh: factor XIIa (human) inhibition; actives 0.3% (n = 220,000); inhibition, % at 5 µM; purified FXIIa, Boc-QGR-AMC fluorogenic substrate, 2 h; AID 800; P00748; in the data active means inhibition above about 40%;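 further: 0% = enzyme with no compound and 100% = blank without enzyme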
hK5 inh: inhibitors of human kallikrein 5. inhibition, % at 5 µM. recombinant hK5, fluorogenic AMC substrate cleavage. Q9Y337. AID 873. actives 0.59% (n = 210,000);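 active means inhibition of 40% or more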;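 further: 0% = enzyme controls without compound and 100% = no-enzyme blanks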
Target sequence (Q9Y337 67-293 limits assumed): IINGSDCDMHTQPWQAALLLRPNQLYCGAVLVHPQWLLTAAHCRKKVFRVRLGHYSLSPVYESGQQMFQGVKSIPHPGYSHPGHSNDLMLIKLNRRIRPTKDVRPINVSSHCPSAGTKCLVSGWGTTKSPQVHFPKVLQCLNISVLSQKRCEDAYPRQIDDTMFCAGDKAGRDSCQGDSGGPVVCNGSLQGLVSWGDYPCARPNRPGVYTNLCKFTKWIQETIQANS
FXIa inh 1536: factor XIa (human) inhibition; inhibition, % at 5 µM; purified FXIa, Boc-Glu-Ala-Arg-AMC fluorogenic substrate; P03951; actives 0.14% (n = 220,000); AID 798;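 active means inhibition of at least 40%; inactive means inhibition below 40%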;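 further: fluorescence of freed AMC excited at 355 nm; 0% = enzyme without compound and 100% = no enzyme blank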
STAT3 activator: activators of IL-6 induced STAT3 signaling. U3A cells, IL-6 STAT3-luciferase reporter, luminescence; 100% = signal with IL-6 EC80 alone. activation (% of control), % at 5.6 µM. actives 0.91% (n = 190,000). AID 871;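 active means activation above the screen-wide mean of compound activation plus 3 SD, cut at about 130% in these data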;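 further: 0% = background luminescence of wells with medium and substrate only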
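system = STAT3-luciferase reporter U3A cells | reagent = IL-6 stimulus at 33 ng/mL final | timing = 1 h compound pre-exposure, 6 h IL-6 stimulation, 37 °C | measured by = luminescence | evaluation = % activation versus median of IL-6-stimulated wells | control set = IL-6-only wells as 100% reference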
thrombin 1536: thrombin (human) inhibition. alpha-thrombin, Boc-VPR-AMC fluorogenic substrate cleavage. inhibition, % at 5 µM. actives 0.26% (n = 220,000);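 active means inhibition at or above 40%; inactive means inhibition below 40%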;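 further: 0% = enzyme with no compound and 100% = wells without enzyme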
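Material: human alpha-thrombin enzyme / Medium: pH 7.5 Tris (50 mM) with NaCl 150 mM, Tween 20 0.05% / Compound: single-point dosing at 5 µM, 0.2% DMSO / Incubation: enzyme reaction carried out at room temperature / Detection: AMC fluorescence, 355/460 nm / Read-out basis: percent inhibition scaled between no-compound controls and no-enzyme blanks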
AHR activator: activates the human aryl hydrocarbon receptor; P35869; actives 2.5% (n = 320,000); activation, % at 5 µM; AHR-responsive luciferase reporter cells, luminescence; in the data active means activation above about 47%;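 further: 0% = vehicle wells and 100% = reference agonist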
Active calls of the source: *; / = no result given.

SMILES | FXIIa inh | hK5 inh | FXIa inh 1536 | STAT3 activator | thrombin 1536 | AHR activator
CSc1nnc(-c2cc3c(s2)-c2ccccc2CC3)o1 | -20 | -330 | 1 | 164* | -27 | 66*
CCOc1ccc(NC(=O)c2cc(OC)nc3ccccc23)cc1 | / | / | / | / | / | 65*
O=C(Nc1nccs1)c1cc(Cl)nc2ccccc12 | -3 | -2 | -4 | / | -11 | 68*
Cc1c(C(=O)N(Cc2ccccc2)Cc2cccs2)cnn1-c1ccc(Cl)cc1 | 107* | 44* | 21 | / | 9 | 2
OCCNc1nc(-c2cccnc2)nc2ccccc12 | 9 | 9 | -4 | 108 | -5 | 31
Cn1c(=O)oc2cc(NC(=O)CCl)ccc21 | 4 | -4 | -3 | / | -4 | 4
COc1cc(/C=N/NC(=O)c2ccc3c(c2)OCCO3)cc(Cl)c1O | / | / | / | / | / | 0
O=C(OCCNc1nc(-c2ccccc2)nc2ccccc12)c1ccncc1 | 8 | 5 | 1 | 99 | -1 | 47*
CN(C)c1ccc(N2C(=O)CSC2=S)cc1 | 13 | -18 | 5 | 103 | -2 | 52*
CCCCn1nnc(NC(=O)COc2ccc(Cl)c(C)c2)n1 | 7 | 104* | 0 | 97 | 10 | 4
CC(C)c1ccc(NC2CCCN(C(=O)c3n[nH]c4c3CCC4)C2)cc1 (stereo unspecified) | / | / | / | / | / | 12
COc1ccc(OC)c(NC(=O)NCc2cccnc2)c1 | / | / | / | / | / | 58*
COc1ccc(C2=CSC(/N=C/c3ccc(F)cc3)=NN2)cc1 | 10 | -23 | -1 | 86 | 2 | 70*
O=C(NC(Cc1cccc(F)c1)C(=O)O)C1CCCCC1 (stereo unspecified) | / | / | / | / | / | -4
O=C(CCC(=O)Nc1ccc(F)cc1)N/N=C/c1ccncc1 | 5 | -1 | -3 | 89 | 4 | 0
O=C(O)c1ccc(/C=N/NC(=O)c2ccc(F)cc2)cc1 | -1 | -4 | -6 | / | 68* | 4
Cc1nn(CC(=O)N2CCc3ccccc3C2)c(C)c1[N+](=O)[O-] | 85* | 22 | 38 | 108 | -1 | 7
COc1ccc(/C=N/NC(=O)C2COc3ccccc3O2)cc1OC (stereo unspecified) | 9 | 1 | 0 | 107 | -4 | 3
CCNc1nc2nonc2nc1NCC | 20 | -2 | 3 | 99 | 3 | -1
COc1ccc2[nH]c3c(NCc4ccco4)ncnc3c2c1 | 0 | 0 | 4 | 99 | 0 | 71*
O=C(O)c1cccc2c(/C=N/Nc3ccccn3)c[nH]c12 | 10 | -1 | -2 | / | -5 | 9
COc1ccc(NC(=O)C23CC4CC(C2)CC(n2cnc(Br)n2)(C4)C3)cc1Cl | 10 | -17 | -7 | 109 | -1 | 51*
O=C(O)c1cc(NC(=O)c2ccc3c(c2)C(=O)N(Cc2cccnc2)C3=O)cc(C(=O)O)c1 | / | / | / | / | / | 1
Cc1cc2nc3n(c2cc1C)CCCN3 | / | / | / | / | / | 73*
CCN(Cc1cccc(F)c1)C(=O)c1ccc2ccccc2n1 | / | / | / | / | / | 8
SMILES | FXIIa inh | hK5 inh | FXIa inh 1536 | STAT3 activator | thrombin 1536 | AHR activator
CCCCC1(C)OC(=O)C(=Cc2c[nH]c3ccccc23)C(=O)O1 (stereo unspecified) | 13 | 4 | 5 | 79 | -5 | 13
Cc1ccc(/C(=N/Nc2ncnc3ccccc23)C(=O)O)cc1 | / | / | / | / | / | 59*
CC(=O)c1c(C)[nH]c(C(=O)CSc2nc3ccc(C)cc3[nH]2)c1C | 9 | 4 | 0 | 84 | -2 | 70*
CCc1ccc2[nH]cc(S(=O)(=O)c3ccc(C)c(C)c3)c(=O)c2c1 | / | / | / | / | / | 1
O=C(COC(=O)CCc1nc2ccccc2c(=O)[nH]1)Nc1ccccc1 | / | / | / | / | / | 1
O=C(N/N=C/c1cc2c(cc1[N+](=O)[O-])OCO2)c1ccc2c(c1)OCO2 | / | / | / | / | / | 9
O=C1c2cccc3cccc(c23)C(=O)N1c1ccncc1 | 18 | -7 | 9 | 77 | 7 | 14
S=C(N/N=C/c1ccc2ncccc2c1)Nc1cccnc1 | 6 | -6 | -2 | 44 | 4 | -7
COc1ccc(-c2sc3ccccc3c2/C=C/c2ccc(N)cc2)cc1 | / | / | / | / | / | 54*
Cc1ccc(C(=O)NCC(=O)NCCCc2ccccc2)cc1 | / | / | / | / | / | 6
CCCC1(c2ccccc2)NC(=O)N(CC(=O)NCC2COc3ccccc3O2)C1=O (stereo unspecified) | / | / | / | / | / | 1
CC(C)(CO)NC(=O)c1ccc2c(c1)C(=O)c1ccccc1-2 | / | / | / | / | / | 6
Cc1ccc(C(=O)NNc2c3ccccc3nc3ccccc23)cc1 | 3 | 2 | 0 | / | -4 | 39
O=Cc1cn(-c2ccc(F)cc2)c2ccccc12 | 14 | 42* | 18 | 102 | 21 | -1
Cc1ccc(NC(=O)Cn2ccnc2)cc1C | / | / | / | / | / | 59*
CCOC(=O)c1ccc(Oc2cn[nH]c2-c2ccc(OCC(=O)NN)cc2O)cc1 | / | / | / | / | / | 5
Cc1ccc2c(c1)c1ncnc(N3CCOCC3)c1n2C | -36 | -100 | -22 | 105 | -7 | 32
CC(=O)NC(C)c1ccc(Cl)c(Cl)c1 (stereo unspecified) | 0 | 68* | 14 | 109 | 16 | 1
COc1ccc(-c2cc3cc(F)ccc3cn2)cc1 | / | / | / | / | / | 51*
Cn1c(=O)c2cc3c(nc2n(C)c1=O)CC(c1ccccc1)CC3=O (stereo unspecified) | -1 | -7 | -9 | / | -6 | 59*
Cc1nn(C)cc1CN1CCC(CO)(CCOc2ccccc2)CC1 | 27 | / | 23 | 102 | 68* | 1
CCOC(=O)c1c(Nc2ccccc2OCCOC)n[nH]c1C | 10 | 1 | 1 | / | -1 | 48*
CCN(CC)CCn1c(=O)n(-c2ccc(Cl)cc2)c(=O)c2c3c(sc21)CN(C)CC3 | 5 | 2 | 0 | / | -4 | 90*
CN1CCN(C(=O)c2cc3c(C(F)(F)F)nn(C)c3s2)CC1 | 2 | 48* | -5 | 102 | 4 | -3
CC(C)c1ccccc1NC(=O)COC(=O)/C=C/c1cccc([N+](=O)[O-])c1 | 11 | -8 | 0 | 101 | -11 | 0
SMILES | FXIIa inh | hK5 inh | FXIa inh 1536 | STAT3 activator | thrombin 1536 | AHR activator
O=C(N/N=C\c1ccccc1)c1cccc(C(=O)N/N=C\c2ccccc2)n1 | / | / | / | / | / | 70*
CCCCc1cc(=O)oc2cc(C)cc(OCC(=O)NCc3ccncc3)c12 | / | / | / | / | / | 56*
CCOc1ccccc1N(CC(=O)NCc1ccco1)C(=O)CCC(=O)Nc1nccs1 | / | / | / | / | / | 7
CC12CCC(c3c(C(=O)N4CCOCC4)nn(-c4ccccc4)c31)C2(C)C (stereo unspecified) | 40* | 41* | 31 | 95 | 2 | -1
c1ccc(CNc2c(-c3cccc(SC4CCCCC4)c3)nc3ccccn23)cc1 | / | / | / | / | / | 4
COc1cc(C)c(NC(=S)Nc2cccc(Cl)c2C)cc1OC | 4 | -5 | 2 | 103 | -10 | 8
Cc1cc(C)nc(SCC(=O)N/N=C\c2sccc2C)n1 | 5 | 5 | 4 | 93 | 3 | 63*
